In ChEMBL document CHEMBL1135975, “Design, synthesis, and evaluation of new noncross-linking pyrrolobenzodiazepine dimers with efficient DNA binding ability and potent antitumor activity” (2002):
Values joined by “and” are separate entries in the source; they are usually repeats but may differ in a detail not shown here. Equal entries are not always repeated.

How the values were obtained:
Bos taurus [1] = species: Bos taurus; assay: Thermal denaturation measured for calf thymus DNA after incubation at 37 degree at 0h.
Outline: (§1)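 Calf thymus DNA (100 µM in phosphate) with ligand at 20 µM final, a 1:5 ligand/DNA molar ratio, added from concentrated MeOH solution. Buffer was 10 mM sodium phosphate with 1 mM EDTA, pH 7.00. Samples were incubated at 37 °C for 0 or 18 h, then heated at 1 °C/min over 40-90 °C with A260 monitored. Tm was taken from the d(A260)/dT maxima, and ∆Tm given relative to DNA alone.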

Bos taurus [2] = species: Bos taurus; assay: Thermal denaturation measured for calf thymus DNA after incubation at 37 degree at 18 h.; outline: as §1
CNS carcinoma cell = assay: Drug concentration causing 50% lethality against human cancer line of CNS; format: functional
Outline: (§2)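 Sixty-line human tumour panel screen: at least five concentrations at 10-fold dilutions, 48 h continuous exposure, growth read by sulforhodamine B protein stain. LC50 is the molar concentration giving 50% cell death (-50% growth) relative to control, as log LC50. Each cancer-type value is the average of 6-8 different cell lines.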

Tumor Cell line [3] = assay: In vitro cytotoxicity of drug concentration causing 50% cell death; format: functional, Homo sapiens; conditions: read-out: Log LC50 (the source's name) (converted)
Outline: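 Compound tested against sixty human tumour lines from nine cancer types, each line at at least five concentrations at 10-fold dilutions, 48 h continuous exposure, sulforhodamine B protein read-out. LC50 is the concentration causing 50% cell death (-50% growth) versus control. The value is the mean graph midpoint of log LC50 over all lines.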

Melanoma cell = assay: Drug concentration causing 50% lethality against human cancer line melanoma; format: functional; conditions: read-out: Log LC50 (the source's name) (converted); outline: as §2
Renal cancer cell line = assay: Drug concentration causing 50% lethality against renal human cancer line; format: functional; conditions: read-out: Log LC50 (the source's name) (converted); outline: as §2
Prostatic carcinoma cell = assay: Drug concentration causing 50% lethality against prostate human cancer line; format: functional; conditions: read-out: Log LC50 (the source's name) (converted); outline: as §2
Tumor Cell line [4] = assay: In vitro cytotoxicity of drug concentration causing total cell growth inhibition; format: functional, Homo sapiens; conditions: read-out: Log TGI (converted)
Outline: (§3)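 Sixty human tumor cell lines covering nine cancer types. Continuous drug exposure for 48 h, with growth or viability read by sulforhodamine B protein assay. Dose-response curves were run at a minimum of five concentrations at 10-fold dilutions. GI50 (50% growth inhibition) and TGI (0% growth) were calculated relative to control and reported as log mean graph midpoints across all cell lines.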

Ovarian carcinoma cell = assay: Drug concentration causing 50% lethality against ovarian human cancer line; format: functional; conditions: read-out: Log LC50 (the source's name) (converted); outline: as §2
Tumor Cell line [5] = assay: In-vitro cytotoxicity of Drug molar concentration causing 50% cell growth inhibition against Human tumor cell lines; format: functional; outline: as §3
[6] = system: Panel leukemia (Carcinoma cell lines); assay: Drug concentration causing 50% lethality against human cancer line leukemia; format: functional; conditions: read-out: Log LC50 (the source's name) (converted); outline: as §2
Homo sapiens = species: Homo sapiens; assay: Drug concentration causing 50% lethality against human cancer line nonsmall-cell lung; format: functional; conditions: read-out: Log LC50 (the source's name) (converted); outline: as §2
Breast carcinoma cell = assay: Drug concentration causing 50% lethality against breast human cancer line; format: functional; outline: as §2
Colon carcinoma cell = assay: Drug concentration causing 50% lethality against human cancer line of colon; format: functional; outline: as §2
[7] = Homo sapiens, Renal cancer cell line
[8] = Homo sapiens, Ovarian carcinoma cell

Row | Structure (SMILES) | ΔTm (Bos taurus [1]) [°C] | ΔTm (Bos taurus [2]) [°C] | CC50 (Tumor Cell line [3]; Homo sapiens, Tumor Cell line) [µM] | CC50 (Melanoma cell; Homo sapiens, Melanoma cell) [µM] | CC50 (Renal cancer cell line; [7]) [µM] | CC50 (Prostatic carcinoma cell) [µM] | TGI (Tumor Cell line [4]; Homo sapiens, Tumor Cell line) [µM] | CC50 (Ovarian carcinoma cell; [8]) [µM] | GI50 (Tumor Cell line [5]; Homo sapiens, Tumor Cell line) [µM] | CC50 [6] [µM] | CC50 (Homo sapiens; Homo sapiens) [µM] | also measured
1 | COc1cc2c(cc1O)N=C[C@@H]1CCCN1C2=O | 0.3 | 0.7 |  |  |  |  |  |  |  |  |  | 
2 | COc1cc2c(cc1OCCCOc1cc3c(cc1OC)C(=O)N1CCC[C@H]1C=N3)N=C[C@@H]1CCCN1C2=O | 10.2 |  |  |  |  |  |  |  |  |  |  | 
3 | COc1cc2c(cc1OCCCCOc1cc3c(cc1OC)C(=O)N1CCC[C@H]1C(=O)N3)N=C[C@@H]1CCCN1C2=O | 5 | 8.5 | 50.1 | 41.7 | 55 | 67.6 | 20.4 | 58.9 | 7.24 | 24.4 | 58.9 | LC50 (CNS carcinoma cell): 45.7 µM; LC50 (Breast carcinoma cell): 53.7 µM; LC50 (50% lethal concentration) (Colon carcinoma cell): 57.5 µM
4 | COc1cc2c(cc1OCCCOc1cc3c(cc1OC)C(=O)N1CCC[C@H]1C(=O)N3)N=C[C@@H]1CCCN1C2=O | 6.5 | 7 | 83.2 | 83.2 | 91.2 | > 100 | 42.7 | 95.5 | 13.2 | 33.1 | > 100 | 
5 | COc1cc2c(cc1OCCCCCOc1cc3c(cc1OC)C(=O)N1CCC[C@H]1C(=O)N3)N=C[C@@H]1CCCN1C2=O | 14 | 17 | 44.7 |  | 51.3 | > 100 | 2.24 | 87.1 | 0.115 |  | 58.9 | CC50 (Tumor Cell line [3]): 27.5 µM; CC50 (Melanoma cell): 10 µM and 3.31 µM; CC50 (Renal cancer cell line): 44.7 µM; TGI (Tumor Cell line [4]): 1.12 µM; CC50 (Ovarian carcinoma cell): 60.3 µM; GI50 (Tumor Cell line [5]): 0.12 µM; CC50 (Homo sapiens): 79.4 µM
